Reference: paper PMC7240828 (ACS Omega, 2020)
“Also recorded” adds a separate entry of the source.

What was measured:
SGLT1 = target: T1, SGLT1 (Homo sapiens, UniProt P13866); assay: Flavonoid uptake/transport in Caco-2 BBe1 cells with phloridzin; assay type: in vitro ADME; details: 50 μM flavonoid, 4 h; for fold change of glycoside transport by phloridzin-mediated inhibition: 1 μM phloridzin 30 min pretreatment, basolateral transport; for effect of phloridzin on cellular uptake and transport of the flavonoid / effect of phloridzin on cellular uptake of the flavonoid: 1 μM phloridzin; for effect of phloridzin on cellular uptake of the flavonoid: cell lysate
T1 sequence (P13866 1-664): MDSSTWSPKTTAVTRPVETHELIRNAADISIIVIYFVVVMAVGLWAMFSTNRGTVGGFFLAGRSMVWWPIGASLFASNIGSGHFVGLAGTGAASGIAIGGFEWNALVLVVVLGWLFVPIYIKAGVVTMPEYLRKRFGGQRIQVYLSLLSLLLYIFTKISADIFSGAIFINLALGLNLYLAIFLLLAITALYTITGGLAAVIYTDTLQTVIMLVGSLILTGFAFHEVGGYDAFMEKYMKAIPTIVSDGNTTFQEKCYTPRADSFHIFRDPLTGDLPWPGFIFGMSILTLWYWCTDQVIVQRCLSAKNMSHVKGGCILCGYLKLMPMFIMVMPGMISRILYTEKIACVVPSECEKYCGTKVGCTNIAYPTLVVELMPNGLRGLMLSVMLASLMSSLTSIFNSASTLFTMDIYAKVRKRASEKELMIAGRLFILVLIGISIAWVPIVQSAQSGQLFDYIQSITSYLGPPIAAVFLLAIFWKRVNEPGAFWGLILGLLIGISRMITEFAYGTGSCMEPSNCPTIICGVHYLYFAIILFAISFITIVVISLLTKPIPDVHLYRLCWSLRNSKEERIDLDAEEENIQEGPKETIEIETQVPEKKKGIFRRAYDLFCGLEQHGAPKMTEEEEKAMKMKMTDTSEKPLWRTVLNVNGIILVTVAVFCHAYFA
In short: (§1)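 Quantitation was by HPLC on a phenyl-hexyl column (DAD, 360 and 520 nm), using external standard curves from 0–50 μM. Values are expressed as percent of the amount added apically. Data are mean ± SEM of at least three independent experiments.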

Caco-2 BBe1 monolayers = assay type: in vitro ADME, human; details: 50 μM apical, 0.5, 2 and 4 h, cell lysate and basolateral compartment
In short: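 Cells at passage 50–60 were grown on PET inserts (3 × 10^4 cells/well) in supplemented high-glucose DMEM at 37 °C, 5% CO2. Monolayers with TEER >400 Ω cm2 on day 9 were used. 50 μM test compound in HBSS pH 6.4 was applied apically, with HBSS/10 mM HEPES pH 7.4 basolaterally. Basolateral medium and sonicated, methanol/2% FA-extracted lysates were sampled at 0.5, 2 and 4 h.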

Caco-2 BBe1 cells = assay: Cellular glucose; assay type: cell-based, human; details: 50 μM, 2 h pretreatment, 2-NBDG fluorescence, vs positive control
In short: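 Cells seeded at 1 × 10^5 per well and grown overnight, then PBS-washed. Pretreated with 50 μM test compound in glucose-free DMEM for 2 h. Glucose-free DMEM containing 300 μg/mL 2-NBDG was then added for another 2 h. After a PBS wash, fluorescence was read at ex 485/em 535 nm and compared with the positive control group.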

GLUT2 = target: T2, GLUT2 (Homo sapiens, UniProt P11168); assay: Flavonoid uptake/transport in Caco-2 BBe1 cells with phloretin; assay type: in vitro ADME; details: 1 μM phloretin, 50 μM flavonoid, 4 h, cell lysate
T2 sequence (P11168 1-524): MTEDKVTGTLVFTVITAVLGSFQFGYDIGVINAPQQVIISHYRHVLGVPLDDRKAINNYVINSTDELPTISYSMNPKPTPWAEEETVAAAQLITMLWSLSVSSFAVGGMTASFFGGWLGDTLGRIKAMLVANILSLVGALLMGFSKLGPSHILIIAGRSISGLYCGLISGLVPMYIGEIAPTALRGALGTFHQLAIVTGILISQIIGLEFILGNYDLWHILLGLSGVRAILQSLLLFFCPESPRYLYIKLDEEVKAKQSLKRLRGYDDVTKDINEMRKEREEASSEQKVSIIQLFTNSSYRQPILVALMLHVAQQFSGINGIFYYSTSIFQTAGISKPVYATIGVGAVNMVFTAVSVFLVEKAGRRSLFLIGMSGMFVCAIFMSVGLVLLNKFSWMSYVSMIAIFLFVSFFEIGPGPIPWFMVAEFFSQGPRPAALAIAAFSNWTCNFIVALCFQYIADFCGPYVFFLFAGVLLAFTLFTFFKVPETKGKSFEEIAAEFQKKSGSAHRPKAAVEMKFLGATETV
In short: as §1

Caco-2 cells = details: SGLT1-depended manner; cited from earlier work

SMILES | fold change of glycoside transport by phloridzin-mediated inhibition (SGLT1) | effect of phloridzin on cellular uptake of the flavonoid (SGLT1) | effect of phloretin on cellular uptake of the flavonoid (GLUT2) | effect of phloridzin on cellular uptake and transport of the flavonoid (SGLT1) | cellular uptake and transport kinetics (Caco-2 BBe1 monolayers) | inhibition of glucose uptake (Caco-2 BBe1 cells) | inhibition of glucose uptake (Caco-2 cells)
O=c1c(O[C@@H]2O[C@H](CO)[C@@H](O)[C@H](O)[C@H]2O)c(-c2ccc(O)c(O)c2)oc2cc(O)cc(O)c12 [Q-3-G, quercetin 3-β-D-glucoside] | 2.31 fold | – | – | significantly reduced the amount of cellular and transported | – | – | –
Oc1cc(O)c2cc(O)c(-c3ccc(O)c(O)c3)[o+]c2c1 [cyanidin] | – | – | – | no effect on the uptake and transport | noticeable decrease; also recorded: readily permeated into the intestinal mucosa within 2 h | significantly blocked the glucose uptake | –
O=c1c(O)c(-c2ccc(O)c(O)c2)oc2cc(O)cc(O)c12 [quercetin] | – | – | – | no effect on the uptake and transport | both concentrations continued to increase; also recorded: readily permeated into the intestinal mucosa within 2 h | significantly blocked the glucose uptake | –
C[C@@H]1O[C@@H](OC[C@H]2O[C@@H](Oc3c(-c4ccc(O)c(O)c4)oc4cc(O)cc(O)c4c3=O)[C@H](O)[C@@H](O)[C@@H]2O)[C@H](O)[C@H](O)[C@H]1O [rutin, quercetin 3-rutinoside] | 5.77 fold | – | – | significantly reduced the amount of cellular and transported | – | – | inhibited glucose uptake

Further lines, with some results ahead:

fold change of glycoside transport by phloridzin-mediated inhibition (SGLT1) | effect of phloridzin on cellular uptake of the flavonoid (SGLT1) | effect of phloretin on cellular uptake of the flavonoid (GLUT2) | SMILES | effect of phloridzin on cellular uptake and transport of the flavonoid (SGLT1) | cellular uptake and transport kinetics (Caco-2 BBe1 monolayers) | inhibition of glucose uptake (Caco-2 BBe1 cells) | inhibition of glucose uptake (Caco-2 cells)
3.29 fold | less significant | – | OC[C@H]1O[C@@H](Oc2cc3c(O)cc(O)cc3[o+]c2-c2ccc(O)c(O)c2)[C@H](O)[C@@H](O)[C@@H]1O [C-3-G, cyanidin 3-O-glucoside] | significantly reduced the amount of cellular and transported | continued to increase as the incubation period extends from 30 min to 4 h | – | –
6.45 fold | significantly inhibited by phloridzin | significantly inhibited cellular uptake | OC[C@H]1O[C@@H](Oc2cc3c(O[C@@H]4O[C@H](CO)[C@@H](O)[C@H](O)[C@H]4O)cc(O)cc3[o+]c2-c2ccc(O)c(O)c2)[C@H](O)[C@@H](O)[C@@H]1O [cyanin, cyanidin 3,5-diglucoside] | significantly reduced the amount of cellular and transported | continued to increase as the incubation period extends from 30 min to 4 h | – | –
